Pf Dd2 inh: inhibitors of Plasmodium falciparum Dd2 growth; P. falciparum Dd2 growth, SYBR Green, 72 h; active compounds read low; activity change, % at 10 µM; hit rate 2.3% among 94,000; AID 1159554; in the data active = activity change below about -80%; inconclusive = no clear call, values can overlap the other calls
T cruzi growth-1: T. cruzi proliferation inhibition | T. cruzi beta-gal in NIH3T3, GalScreen luminescence, 90 h | inhibition, % at 8.34 µM | hit rate 5.9% among 77,000;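 active = mean inhibition above about 93%, with at least 55% of replicates each passing it, limit read from the data, passing the limit was not always enough; inconclusive = only one of those two conditions holds; inactive = neither condition holds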
GASC1 inh: KDM4C (human) demethylase inhibition; inhibition, % at 12.5 µM; hit rate 0.15% among 96,000; Q9H3R0; AID 720574; GST-KDM4C 2-372, H3K9me3 peptide, LANCE TR-FRET;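 active = mean replicate inhibition above about 25%, with at least 55% of replicates also reaching it, limit read from the data, passing the limit was not always enough; inconclusive = only one of those two conditions met; inactive = neither condition met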
Target sequence (Q9H3R0 2-372 limits assumed): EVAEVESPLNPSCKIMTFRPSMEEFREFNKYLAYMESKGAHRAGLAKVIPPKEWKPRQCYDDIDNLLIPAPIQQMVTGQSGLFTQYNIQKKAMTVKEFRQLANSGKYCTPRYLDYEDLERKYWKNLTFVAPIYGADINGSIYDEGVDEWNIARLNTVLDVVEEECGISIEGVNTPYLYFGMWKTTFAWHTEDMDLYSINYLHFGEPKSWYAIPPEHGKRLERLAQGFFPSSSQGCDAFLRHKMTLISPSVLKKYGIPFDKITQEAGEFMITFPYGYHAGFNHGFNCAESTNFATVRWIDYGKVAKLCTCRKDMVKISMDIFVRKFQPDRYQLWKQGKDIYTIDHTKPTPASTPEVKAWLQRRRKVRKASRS
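material = GST-tagged GASC-1 (JMJD2C) catalytic fragment, aa 2-372 | amount = enzyme final amount 10 nM | medium = HEPES buffer, pH 7.5, plus ascorbate | also added = H3K9me3 peptide substrate, Fe(II), 2-oxoglutarate | dosing = single dose | times = 30 min demethylation and 1 h detection at room temperature | detection = LANCE TR-FRET | read-out basis = Fall in 671/618 emission ratio as inhibition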
IDH1 R132H inh: blocks human IDH1 R132H reductase activity | O75874 | diaphorase/resazurin fluorescence, 60 min | inhibition, % at 10 µM | hit rate 0.18% among 70,000 | AID 624101; in the data active = inhibition above about 34%; inconclusive = no clear call, values can overlap the other calls; inactive = below about 11%;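 also: 0% = DMSO and 100% = no enzyme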
T cruzi growth-2: blocks T. cruzi growth in NIH3T3 host cells; inhibition, % at 8.35 µM; T. cruzi beta-gal in NIH3T3, GalScreen luminescence, 90 h; shares compounds with T cruzi growth-1; hit rate 72% among 5,600; AID 651739;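 active = mean replicate inhibition above about 95% and at least 55% of replicates individually reaching it, limit read from the data; inconclusive = only one of the two criteria is met; inactive = neither criterion is met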
T cruzi growth-3: Trypanosoma cruzi proliferation inhibition. shares compounds with T cruzi growth-1. T. cruzi beta-gal in NIH3T3, GalScreen luminescence, 90 h. hit rate 21% among 5,600. AID 651740. inhibition, % at 2.09 µM;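 active = mean inhibition above about 95%, with at least 55% of replicates also reaching it, limit read from the data; inconclusive = meets just one of the two conditions; inactive = meets neither condition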;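 also: plate controls were neutral control median for no effect and positive control median for full effect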
NIH3T3 tox: NIH/3T3 (mouse) viability loss. NIH/3T3 viability, CellTiter-Glo ATP luminescence, 90 h. hit rate 14% among 5,600. cytotoxicity (signal decrease), % at 8.35 µM. shares compounds with T cruzi growth-1;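 active = mean signal decrease across replicates above about 35% based on untreated-well scatter, with enough replicates individually passing, limit read from the data; inconclusive = no rule stated though some were filed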;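 also: 0% = median of neutral control wells and 100% = median of positive control wells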
3T3 cytotox 2: cytotoxicity in mouse NIH/3T3 fibroblasts. shares compounds with T cruzi growth-1. AID 651744. hit rate 56% among 5,600. NIH/3T3 viability, CellTiter-Glo ATP luminescence, 90 h. inhibition, % at 24.9 µM;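 active = mean loss of cell viability signal at or above a set limit, and enough replicates individually reaching it; inconclusive = meets only the mean limit or only the replicate share; inactive = meets neither condition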;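 also: 0% = median of neutral control wells and 100% = median of positive control wells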
Starred values were filed as active, the others as inactive; ? = inconclusive; . = no result shown; + = active, no number. Hits are enriched below; roughly 5.9% of the tested compounds scored in any of these assays.

SMILES	Pf Dd2 inh	T cruzi growth-1	GASC1 inh	IDH1 R132H inh	T cruzi growth-2	T cruzi growth-3	NIH3T3 tox	3T3 cytotox 2
C[C@H](CO)N1C[C@H](C)[C@H](CN(C)C(=O)Nc2ccccc2F)Oc2ncc(/C=C/c3ccccc3)cc2C1=O	-32.6	102.4	0.9	0.9	.	.	.	.
Cc1noc(C)c1S(=O)(=O)N(C)C[C@H]1OCCCC[C@@H](C)Oc2ccc(NS(=O)(=O)c3ccc(Cl)cc3)cc2C(=O)N([C@@H](C)CO)C[C@H]1C	-71.5	107.7*	0.1	.	102.0*	100.2*	22.5	25.6*
COCC#Cc1cnc2c(c1)C(=O)N([C@H](C)CO)C[C@H](C)[C@H](CN(C)Cc1ccc3c(c1)OCO3)O2	-13.1	.	-1.1	0.8	.	.	.	.
Cc1noc(C)c1S(=O)(=O)Nc1ccc2c(c1)C(=O)N([C@@H](C)CO)C[C@H](C)[C@@H](CN(C)Cc1ccccc1)O2	-3.2	15.2	-0.8	0.6	.	.	.	.
O=C(C1CCC1)N1CCCCN2[C@H](CO)[C@@H](c3ccc(C#CC4CCCC4)cc3)[C@H]2C1	-51.8	?	.	.	87.1	39.2	11.6	104.5*
CN(C)c1ccc2c(c1)[C@@H]1C[C@@H](CC(=O)NCc3cc(F)ccc3F)O[C@@H](CO)[C@@H]1O2	-87.0*	+	8.9	-6.7	71.9	27.7	-8.6	8.8
O=C(C1CCOCC1)N1CC(=O)N2[C@H](CO)[C@@H](c3ccc(Br)cc3)[C@H]2C1	7.5	.	2.3	.	.	.	.	.
CC(C)NC(=O)N1[C@H](C#N)[C@@H](c2ccc(C#CC3CCCCC3)cc2)[C@@H]1CO	-73.4	96.3*	1.2	.	96.4*	113.1*	-1.6	104.7*
C[C@H](CO)N1C[C@H](C)[C@H](CN(C)S(=O)(=O)c2cccs2)Oc2c(NC(=O)Nc3ccc(C(F)(F)F)cc3)cccc2C1=O	-39.3	103.1*	-1.8	0.3	88.3	57.8	56.1*	105.1*
CCCC#Cc1ccc([C@H]2[C@@H](C#N)N(C(=O)C3CCC3)[C@H]2CO)cc1	-55.2	92.6	0.0	.	.	.	.	.
COc1c2c(c(CSc3nnnn3-c3ccccc3)c(OC)c1OC)C(=O)OC2	.	.	.	-3.1	.	.	.	.
C[C@@H](O)C#Cc1ccc([C@H]2[C@H](CO)N3CCCCN(C(=O)c4cccc(F)c4)C[C@@H]23)cc1	-21.3	97.5*	-1.0	.	106.8*	78.7	4.2	49.6*
COc1ccc(-c2ccc([C@H]3[C@@H](CO)N4CCCCN(C(=O)c5ccc6c(c5)OCO6)C[C@H]34)cc2)cc1	-33.3	100.8*	-2.9	.	103.7*	66.4	48.9*	103.6*
CN1c2ccc(-c3ccc(F)cc3)cc2[C@@H]2[C@@H](CCN2C(=O)Cc2cccnc2)[C@@H]1CO	-62.6	?	-0.1	.	106.4*	62.3	-13.4	-6.3
CC(C)C#Cc1ccc([C@@H]2[C@H]3CN(C(=O)Nc4ccccc4)CCCCN3[C@H]2CO)cc1	3.7	?	-0.8	.	86.6	94.5	88.1*	105.9*
OC[C@@H]1[C@@H](c2ccc(C#Cc3ccccc3)cc2)[C@@H]2CN(CC3CCOCC3)CCCCN12	-47.4	?	-0.5	.	105.1*	65.2	52.0*	105.3*
C[C@@H]1CN([C@@H](C)CO)S(=O)(=O)c2ccc(C#C[C@@H](C)O)cc2O[C@@H]1CN(C)Cc1cccnc1	26.5	-27.9	.	.	.	.	.	.
C[C@H]1CN([C@@H](C)CO)C(=O)c2c(c3ccccc3n2C)-c2ccccc2CO[C@H]1CN(C)Cc1cccc(C(=O)O)c1	-31.9	-18.3	0.8	.	.	.	.	.
COc1cccc(-c2ccc3c(c2)O[C@H](CN(C)Cc2cccnc2)[C@@H](C)CN([C@H](C)CO)S3(=O)=O)c1	-48.7	113.0*	6.9	-0.4	98.0*	108.3*	64.0*	85.6*
C[C@H]1CN([C@@H](C)CO)C(=O)c2cc(C3=CCCC3)cnc2O[C@@H]1CN(C)Cc1ccccc1C(=O)O	60.0	61.4	2.1	-0.2	.	.	.	.
C[C@@H]1CCCCO[C@H](CN(C)C(=O)Nc2ccc(C(F)(F)F)cc2)[C@H](C)CN([C@@H](C)CO)C(=O)c2cc(NC(=O)Nc3ccc4c(c3)OCO4)ccc2O1	-66.6	117.3*	-2.8	-1.6	107.3*	108.6*	-7.0	5.7
Cn1cnc(S(=O)(=O)N2CC[C@H]3[C@H](CO)Nc4ccc(-c5ccccc5)cc4[C@H]32)c1	6.7	101.4*	0.5	.	102.9*	61.8	-13.7	9.3
CO[C@@H]1CN(C)C(=O)c2ccc(NC(=O)C3CCCCC3)cc2OC[C@H](C)N(Cc2nccs2)C[C@@H]1C	.	2.7	-0.2	-0.2	.	.	.	.
Cc1ccc(S(=O)(=O)N(C)C[C@H]2Oc3cc(C#CC4CCCC4)ccc3S(=O)(=O)N([C@H](C)CO)C[C@@H]2C)cc1	-55.0	127.0*	-2.8	0.6	100.3*	108.2*	11.2	51.1*
COc1ccc(S(=O)(=O)N(C)C[C@H]2OCCCC[C@H](C)Oc3ccc(NS(=O)(=O)c4ccc(C)cc4)cc3C(=O)N([C@H](C)CO)C[C@H]2C)cc1	-83.1*	?	-1.0	.	107.0*	92.8	-6.8	11.8
SMILES	Pf Dd2 inh	T cruzi growth-1	GASC1 inh	IDH1 R132H inh	T cruzi growth-2	T cruzi growth-3	NIH3T3 tox	3T3 cytotox 2
CCC(=O)N1[C@H](CO)[C@H](c2ccccc2)[C@H]1CN(C(C)C)S(C)(=O)=O	5.1	24.3	-1.5	.	.	.	.	.
C[C@H](CO)N1C[C@H](C)[C@@H](CN(C)S(=O)(=O)c2ccccc2F)Oc2cc(C#Cc3ccccc3)ccc2S1(=O)=O	-74.1	123.3*	-1.8	0.8	107.2*	116.1*	2.6	?
Cc1cccc(-c2ccc([C@H]3[C@@H](CO)N4CCCCN(Cc5cccnc5)C[C@H]34)cc2)c1	-54.8	99.4*	-0.7	.	96.6*	70.0	45.2*	105.2*
Cc1ccc(S(=O)(=O)N(C)C[C@H]2OCCCC[C@@H](C)Oc3ccc(NC(=O)c4ccncc4)cc3C(=O)N([C@@H](C)CO)C[C@@H]2C)cc1	-68.7	.	0.7	0.3	.	.	.	.
COc1ccc(S(=O)(=O)N(C)C[C@H]2Oc3cc(-c4cccc(F)c4)ccc3S(=O)(=O)N([C@H](C)CO)C[C@H]2C)cc1	-13.8	.	-1.5	0.8	.	.	.	.
C[C@H](CO)N1C[C@H](C)[C@@H](CN(C)C(=O)c2ccccc2)Oc2cc(C#C[C@@H](C)O)ccc2S1(=O)=O	-4.8	7.5	10.2	-3.2	.	.	.	.
COC(=O)C[C@H]1C[C@@H]2c3cc(NC(=O)Nc4ccc(C(F)(F)F)cc4)ccc3O[C@@H]2[C@@H](CO)O1	-37.5	103.8*	-2.5	2.4	108.3*	30.3	9.7	25.3*
O=C(C1CCOCC1)N1CC[C@@H]2[C@H]1c1cc(-c3ccc(F)cc3)ccc1N[C@@H]2CO	3.9	104.7*	2.5	.	?	81.8	-9.4	23.0
Cc1sc(NC(=O)c2cc(-c3ccccn3)nc3ccc(Cl)cc23)c(C(N)=O)c1C	.	.	.	1.0	.	.	.	.

Assay outcomes deposited in PubChem BioAssay by Broad Institute.
